Cytotoxicity data for 71 compounds are collected here from ChEMBL document CHEMBL4513216, “Probing the Open Global Health Chemical Diversity Library for Multistage-Active Starting Points for Next-Generation Antimalarials” (ACS Infect Dis, 2020).

Structures are written as SMILES.

This series can be described thus: Toxicity liver stage against HepG2, at 10uM. It is filed as cell-based. Also noted: test concentration 10 uM, cell line HepG2-A16-CD81EGFP. To be noted: human, HepG2-A16-CD81EGFP cells; read-out: INHIBITION
In outline: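 Uninfected HepG2-A16-CD81EGFP cells, 3 × 10^3 per well, 1536-well, plated on prespotted compound at 10 μM final, parasite-free screening media added to match infected plates; puromycin 10 μM positive, DMSO 0.5% negative; run in parallel with 48 h PbLuc assay at 37 °C, 5% CO2; viability by CellTiter-Glo luminescence, normalized to controls.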
For the compound `CCCc1cc(=O)[nH]c(-n2nc(-c3cccs3)cc2N)n1`, the cytotoxicity at 10 µM was 11.2%. On to `O=C(Nc1ccccc1F)c1nn(C2CCS(=O)(=O)C2)c2c1CCCC2` (stereo unspecified), for which the cytotoxicity at 10 µM came out at 6.17%.

Regarding `O=C(NCCCN1CCCCC1)c1ccc(-n2ccc3ccccc32)s1`, the cytotoxicity at 10 µM was -6.19%. On to `Cc1cc2c(cc1Cl)C=CC1(CCN(CC(=O)N3CCCC3)CC1)O2`, for which the cytotoxicity at 10 µM is -8.05%. As to `Fc1ccc(CN2CCCC(c3cc4ncccc4[nH]3)C2)cc1` (stereo unspecified), the cytotoxicity at 10 µM was -1.87%. As for `CN1CCC(c2cccc(Cc3ccc(C(F)(F)F)cc3)n2)CC1`, the cytotoxicity at 10 µM was found to be 3%. On to `CN(C(=O)Nc1ccncc1)C1CCN(c2ccc(Cl)cc2)CC1`, for which the cytotoxicity at 10 µM was 1.44%. Regarding `O=C(CCn1cncn1)NCC1CCS(=O)(=O)C1` (stereo unspecified), the cytotoxicity at 10 µM was -48.3%. On to `O=C(Nc1cncc(Br)c1O)c1ccon1`, for which the cytotoxicity at 10 µM stood at 15.4%. In the case of `CCc1nnc(CNc2ccc(CC(=O)N3CCSCC3)cc2)o1`, the cytotoxicity at 10 µM is 7.37%. Then `COc1ccc2c(c1)OCC(CNC1CCc3nc(C)nn3C1)=C2` (stereo unspecified), with 1.84%; and `CC(C)(C)n1ncc(NCC(O)c2ccc(F)c(F)c2)c(Cl)c1=O` (stereo unspecified), with 54.1%; and `COc1ccc(C)cc1CN1CCn2cccc2C1C` (stereo unspecified), with 18.3%. Turning to `COc1ccsc1C(=O)NC1CCN(c2cccc(F)c2)CC1`, the cytotoxicity at 10 µM was 18.3%.

On to `CC(C)CCN(C(=O)Nc1cccc(C(=O)N(C)C)c1)C1CC1`, for which the cytotoxicity at 10 µM was -14.2%. On to `COCC(=O)NC(C)c1sc(-c2ccccc2F)nc1C` (stereo unspecified), for which the cytotoxicity at 10 µM amounted to 5.41%. To `CC(C)c1ccc(/C=C/CC(=O)NC2CCN(C(N)=O)CC2)cc1` belongs 7.1%; to `CCSCCC(C)N(C)C(=O)c1ccc(C)o1` (stereo unspecified), -3.75%; to `CCNc1ccnc(CN2CCCC2C(=O)Nc2nccs2)c1` (stereo unspecified), 4.32%. With `Cc1cnn(CCNCc2ccc(OCc3cscn3)cc2)c1`, the cytotoxicity at 10 µM was -5.48%.

Turning to `Cc1cccc2c1OCCCC2NCc1nnc2n1CCCCC2` (stereo unspecified), the cytotoxicity at 10 µM was -0.699%.

On to `Cc1nn(C)c(N(C)C)c1CNCC(O)COc1cccc(F)c1` (stereo unspecified), for which the cytotoxicity at 10 µM is 6.2%. As for `CC(Cn1cccn1)NCc1nc(-c2cccnc2)no1` (stereo unspecified), the cytotoxicity at 10 µM was -0.813%. For the compound `CCOCc1ccccc1NC(=O)NCC(C)(O)c1cc(C)oc1C` (stereo unspecified), the cytotoxicity at 10 µM was -1.48%. Take `COc1cccc(CNc2cc(C)nc(-c3ccncc3)n2)c1OC`: the cytotoxicity at 10 µM worked out at 46.5%. Then `CN(Cc1cccnc1)C(CO)c1cccc(Br)c1` (stereo unspecified), with -5.37%; and `CC(SCC(=O)N(C)CC(=O)NC1CC1)c1ccccc1F` (stereo unspecified), with -2.49%; and `NCc1ccnc(Oc2ccc(F)cc2)c1`, with 12.4%. Regarding `CN(Cc1c(F)cccc1Cl)C(=O)CN(C)C1CCc2ccccc21` (stereo unspecified), the cytotoxicity at 10 µM stood at 11.3%. With `CCN(c1ccc(C(=O)NCc2cc[nH]n2)cc1)C(C)C`, the cytotoxicity at 10 µM is 11.9%.

For `COCCCN1CCCN(C(C)C(=O)Nc2cccc(I)c2)CC1` (stereo unspecified), the cytotoxicity at 10 µM was -8.34%. Then `CCc1nc(CN2CCCN(c3ncnc4ccccc34)CC2)no1`, with 43.6%. As for `CC(NC(=O)c1cc(-c2cccc(Cl)c2)no1)C(=O)N1CCCC1` (stereo unspecified), the cytotoxicity at 10 µM came out at 3.59%. To `CS(=O)(=O)N1C[C@H]2CN(CC3CC3)C(=O)[C@H]2C1` belongs 6.53%; to `CC(C)N1CCCN(c2nc(-c3cccnc3)nc3c2cnn3C)CC1`, 28.2%; to `CCc1nc(C)cc(N2CCCC(C(=O)c3ccc(OC)cc3C)C2)n1` (stereo unspecified), 9.99%.

With `CCN(CC)C(=O)[C@@H]1C[C@@H](n2cc(-c3ccccn3)nn2)CN1`, the cytotoxicity at 10 µM turned out to be 9.63%. To `CC(C)c1nc(CN2CCc3onc(-c4cccc(F)c4)c3C2)no1` belongs 5.56%; to `c1ccc(C2CCCN(c3ncnc4c3CCNC4)CC2)cc1` (stereo unspecified), 58.5%; to `Cc1noc(-c2ccnc(Oc3cccc(CN4CCCC4)c3F)c2)n1`, -7.07%.

For `Cc1cc2c(N3CCCC(OCc4cccnc4)C3)ncnc2s1` (stereo unspecified), the cytotoxicity at 10 µM stood at 39%.

For `O=C(NC1CCCCC1)N1CCC(n2cc(-c3ccccn3)nn2)CC1`, the cytotoxicity at 10 µM is 4.49%. On to `COc1cc(N2CCCC(CO)(Cc3ccccc3F)C2)ncn1` (stereo unspecified), for which the cytotoxicity at 10 µM worked out at 45.7%. To `O=C(c1coc(COc2cccc3cnccc23)n1)N1CCCCCC1` belongs -128%.

For the compound `CC1(C)CNC(=O)c2nc(CCCN3CCCC3)[nH]c2C1`, the cytotoxicity at 10 µM is -12.4%. To `CCCn1ncc(CN2CCCC(C(=O)c3ccc(SC)cc3)C2)c1C` (stereo unspecified) belongs -3.25%. To `Cc1csc2ncnc(N3CCC(Cn4cc(C(C)(C)O)nn4)CC3)c12` belongs 49.2%; to `OCC1(CCOc2ccccc2)CCCN(c2ccc(Cl)cn2)C1` (stereo unspecified), 7.52%; to `CSCC(=O)N1CCCN(c2ccccc2C)CC1`, 8.14%. To `Cc1ncc(C)c(N2CCCC(CO)(Cc3cccc(Cl)c3)C2)n1` (stereo unspecified) belongs 59.4%; to `Cc1nc(N2CC[C@@H](NC(=O)c3cnccn3)[C@H](O)C2)c2ccsc2n1`, 38.6%; to `CCCOc1ccc(CNc2cncc(-n3cccn3)n2)cc1`, 11.7%. As for `CC(C)OCc1cccc(CNc2cnn(C)c(=O)c2Cl)c1`, the cytotoxicity at 10 µM was 29.5%. For `c1nc(N2CCCC(Cn3cncn3)C2)c2sccc2n1` (stereo unspecified), the cytotoxicity at 10 µM worked out at 6.74%. Turning to `CC1CN(CC2CCCC2)CCN1c1ccc2nncn2n1` (stereo unspecified), the cytotoxicity at 10 µM amounted to 6.36%.

Take `c1ccc2sc(CN3CCOC(Cn4cncn4)C3)nc2c1` (stereo unspecified): the cytotoxicity at 10 µM was -0.489%. With `CNC(=O)[C@@H]1C[C@H]2CN(Cc3c(C)noc3C)C[C@H]2N1C(C)C`, the cytotoxicity at 10 µM is -107%.

On to `CN(C)CCOCC1CN(Cc2cccc(F)c2)Cc2nccn2C1` (stereo unspecified), for which the cytotoxicity at 10 µM is -131%. Consider `c1ccc(-c2ccc(C3CNCCO3)nc2)cc1` (stereo unspecified), for which the cytotoxicity at 10 µM came out at 2.36%. Then `CCn1ncc2c1C(COCC1CC1)CN(c1ccc(C)nn1)C2` (stereo unspecified), with 11.4%; and `Cc1cccc(CN2CCO[C@H]3[C@@H](OCc4ccncc4)CC[C@@H]32)n1`, with -85.4%; and `O=C(c1ccco1)N1CC[C@@H]2O[C@@H](COCCN3CCCC3)CC[C@@H]21`, with -76.8%. Then `Clc1cccc(C[C@@H]2NCCC[C@@H]2Nc2ccccc2)c1`, with 89.3%; and `N#Cc1ccc(N2CCCC3(CCN(c4cccnc4)CC3)C2)cc1`, with 55.5%; and `COc1cccc(CN2CCc3nc(C(=O)NCC(C)C)sc3CC2)c1`, with 16.8%. To `Cc1noc(C)c1CN1Cc2ccnn2CC(C(=O)NCC2CC2)C1` (stereo unspecified) belongs -69.2%. In the case of `COc1cc(N2C[C@H]3CN(Cc4ccccn4)C[C@H]3C2)ncn1`, the cytotoxicity at 10 µM is -96.3%. Regarding `c1ccc2c(c1)N(CC1CCOC1)CC21CCN(c2cnccn2)CC1` (stereo unspecified), the cytotoxicity at 10 µM was -94.7%. In the case of `O=C1CC[C@H]2[C@H](CCN2S(=O)(=O)C2CC2)N1CCN1CCCC1`, the cytotoxicity at 10 µM was -88.9%. On to `c1cnc(N2CCC3(CC2)CN(CC2CC2)c2ccccc23)nc1`, for which the cytotoxicity at 10 µM stood at 19.9%. To `CC(C)CS(=O)(=O)N1C[C@@H]2C[C@H](C(=O)N3CCOCC3)[C@H](C1)O2` belongs -2.71%.
